The source of these data is ChEMBL document CHEMBL4359840, “Computationally Driven Structure Optimization, Synthesis, and Biological Evaluation of Imidazole-Based Proprotein Convertase Subtilisin/Kexin 9 (PCSK9) Inhibitors” (J Med Chem, 2019).

The source made the active and inactive calls. The calls are words filed in the database; no cut-off is given here. Bounds are passed on as bounds.

Data set [1] has as its target T1, PCSK9/LDLR (Homo sapiens) (UniProt Q8NBP7+P01130). Kind of data set: Inhibition of PCSK9 (unknown origin) interaction with LDLR expressed in human HepG2 cells assessed as LDL uptake level at 1 uM measured after 2 hrs by LDL-Dylight 550 dye based fluorescence assay (reference value: 34.8 to 67%). Type of data set: cell-based. Details: scale not given: the % may be the effect or the level left.

Data set [2] has as its target T2, PCSK9/LDLR (Homo sapiens, UniProt Q8NBP7). Put plainly: (§1) Inhibition of recombinant His-tagged PCSK9 (unknown origin) binding to recombinant […] AB domain (unknown origin) measured after 2 hrs by ELISA. Type of data set: protein assay. In a few lines: (§2)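 Commercial kit: compound added with His-tagged PCSK9 to wells coated with recombinant LDLR-AB domain. Bound His-PCSK9 quantified by absorbance at 450 nm. Mean ± s.d. of three independent experiments in duplicate.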

Data set [3] deals with T1, PCSK9/LDLR (Homo sapiens). Kind of data set: Inhibition of PCSK9 (unknown origin) interaction with LDLR expressed in human HepG2 cells assessed as LDLR level on cell membrane at 1 uM measured after 2 hrs by in-cell Western analysis (reference value: 30.5 to 47.2%). The class given is cell-based. On the set-up: scale not given: the % may be the effect or the level left.

The target of data set [4] is T2, PCSK9/LDLR. Kind of data set: Inhibition of PCSK9 (unknown origin) interaction with LDLR expressed in human HepG2 cells assessed as increase in LDL uptake level measured after 24 hrs by LDL-Dylight 550 dye based fluorescence assay. Type of data set: cell-based.
Target sequence in this assay (Q8NBP7 31-152 limits assumed): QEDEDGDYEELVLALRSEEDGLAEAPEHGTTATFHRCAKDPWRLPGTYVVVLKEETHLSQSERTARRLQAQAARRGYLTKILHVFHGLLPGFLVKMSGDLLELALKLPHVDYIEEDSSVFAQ
Target sequence in this assay (Q8NBP7 153-692 limits assumed): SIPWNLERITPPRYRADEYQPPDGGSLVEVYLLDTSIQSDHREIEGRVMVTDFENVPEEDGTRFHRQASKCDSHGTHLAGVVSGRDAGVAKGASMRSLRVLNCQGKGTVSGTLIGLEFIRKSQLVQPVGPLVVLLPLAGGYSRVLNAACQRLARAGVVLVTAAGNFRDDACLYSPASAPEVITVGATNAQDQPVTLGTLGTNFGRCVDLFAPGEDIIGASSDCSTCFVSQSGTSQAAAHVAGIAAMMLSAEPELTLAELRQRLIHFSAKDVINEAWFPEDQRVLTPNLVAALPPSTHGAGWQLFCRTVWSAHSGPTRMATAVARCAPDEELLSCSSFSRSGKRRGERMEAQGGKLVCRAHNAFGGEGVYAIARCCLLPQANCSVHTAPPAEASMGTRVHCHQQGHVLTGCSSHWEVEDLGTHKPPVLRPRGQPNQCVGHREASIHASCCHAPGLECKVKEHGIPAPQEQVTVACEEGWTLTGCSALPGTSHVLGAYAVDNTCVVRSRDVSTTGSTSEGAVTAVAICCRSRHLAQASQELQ
Target sequence in this assay (P01130 22-860 partner limits assumed): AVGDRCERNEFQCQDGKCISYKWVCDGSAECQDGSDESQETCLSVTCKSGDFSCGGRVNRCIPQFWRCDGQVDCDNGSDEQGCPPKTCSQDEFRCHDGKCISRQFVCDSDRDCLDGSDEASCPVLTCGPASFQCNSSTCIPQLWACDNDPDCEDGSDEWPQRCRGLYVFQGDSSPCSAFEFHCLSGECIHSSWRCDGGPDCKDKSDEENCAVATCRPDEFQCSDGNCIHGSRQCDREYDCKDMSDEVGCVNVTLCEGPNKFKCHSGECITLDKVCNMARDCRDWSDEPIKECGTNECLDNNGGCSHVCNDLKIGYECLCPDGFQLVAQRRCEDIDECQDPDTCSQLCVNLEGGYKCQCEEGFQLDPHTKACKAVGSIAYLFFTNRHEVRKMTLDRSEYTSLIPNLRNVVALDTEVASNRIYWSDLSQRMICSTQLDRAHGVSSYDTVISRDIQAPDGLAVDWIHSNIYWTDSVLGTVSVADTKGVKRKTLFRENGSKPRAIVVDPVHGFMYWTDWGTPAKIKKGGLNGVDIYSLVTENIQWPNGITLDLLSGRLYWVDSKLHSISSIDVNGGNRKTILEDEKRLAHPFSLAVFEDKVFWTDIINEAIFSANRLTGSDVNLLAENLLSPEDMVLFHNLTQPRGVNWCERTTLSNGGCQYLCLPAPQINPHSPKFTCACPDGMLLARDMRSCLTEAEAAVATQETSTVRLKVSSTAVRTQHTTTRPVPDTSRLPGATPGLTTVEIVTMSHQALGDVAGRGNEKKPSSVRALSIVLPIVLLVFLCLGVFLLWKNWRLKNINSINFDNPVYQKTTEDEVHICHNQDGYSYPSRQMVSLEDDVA
The target in data set [5] is T1, PCSK9/LDLR (Homo sapiens). Put plainly: Inhibition of recombinant His-tagged PCSK9 (unknown origin) binding to recombinant […] AB domain (unknown origin) at 10 uM measured after 2 hrs by ELISA. Type of data set: protein assay. In a few lines: as §2
The target of data set [6] is T1, PCSK9/LDLR (Homo sapiens). Put plainly: Inhibition of PCSK9 (unknown origin) interaction with LDLR expressed in human HepG2 cells assessed as increase in LDL uptake level at 10 uM measured after 2 hrs by LDL-Dylight 550 dye based fluorescence assay. Type of data set: cell-based.
For data set [7], the target named is T1, PCSK9/LDLR (Homo sapiens). Put plainly: Inhibition of recombinant His-tagged PCSK9 (unknown origin) binding to recombinant […] AB domain (unknown origin) at 100 uM measured after 2 hrs by ELISA relative to control. Type of data set: protein assay. An outline of the steps:
as §2

For data set [8], the target named is T1, PCSK9/LDLR (Homo sapiens). Kind of data set: Inhibition of PCSK9 (unknown origin) interaction with LDLR expressed in human HepG2 cells assessed as increase LDLR level on cell membrane at 10 uM measured after 2 hrs by in-cell Western analysis. The class given is cell-based.
The target of data set [9] is T1, PCSK9/LDLR (Homo sapiens). The data set is described as §1. The class given is protein assay. An outline of the steps: as §2
Data set [10] addresses T1, PCSK9/LDLR (Homo sapiens). Kind of data set: Inhibition of PCSK9 (unknown origin) interaction with LDLR expressed in human HepG2 cells assessed as increase LDLR level on cell membrane measured after 2 hrs by in-cell Western analysis. Type of data set: cell-based.
For data set [11], the target named is T1, PCSK9/LDLR (Homo sapiens). Kind of data set: Inhibition of PCSK9 (unknown origin) interaction with LDLR expressed in human HepG2 cells assessed as LDLR level on cell membrane at 0.1 uM measured after 2 hrs by in-cell Western analysis (reference value: 30.5 to 47.2%). Details: scale not given: the % may be the effect or the level left. Type of data set: cell-based.

For data set [12], the target named is T1, PCSK9/LDLR (Homo sapiens). Kind of data set: Inhibition of PCSK9 (unknown origin) interaction with LDLR expressed in human HepG2 cells assessed as LDL uptake level at 10 uM measured after 2 hrs by LDL-Dylight 550 dye based fluorescence assay (reference value: 34.8 to 67%). Type of data set: cell-based. On the set-up: scale not given: the % may be the effect or the level left.

Data set [13] addresses T1, PCSK9/LDLR (Homo sapiens). Kind of data set: Inhibition of PCSK9 (unknown origin) interaction with LDLR expressed in human HepG2 cells assessed as LDL uptake level at 0.1 uM measured after 2 hrs by LDL-Dylight 550 dye based fluorescence assay (reference value: 34.8 to 67%). Type of data set: cell-based. Details: scale not given: the % may be the effect or the level left.

Data set [14] has as its system HepG2. Kind of data set: Cytotoxicity against human HepG2 cells assessed as reduction in cell viability at 0.1 to 10 uM measured after 48 hrs by MTT assay. Type of data set: cell-based. The following applies: hepg2, 48 h.
Data set [15] has as its target T1, PCSK9/LDLR (Homo sapiens). Kind of data set: Inhibition of PCSK9 (unknown origin) interaction with LDLR expressed in human HepG2 cells assessed as LDLR level on cell membrane at 10 uM measured after 2 hrs by in-cell Western analysis (reference value: 30.5 to 47.2%). The class given is cell-based. On the set-up: scale not given: the % may be the effect or the level left.

T1 sequence (P01130 22-860 partner limits assumed): as above
T1 sequence (Q8NBP7 31-152 limits assumed): as the sequence (Q8NBP7 31-152 limits assumed) above
T1 sequence (Q8NBP7 153-692 limits assumed): as the sequence (Q8NBP7 153-692 limits assumed) above

For H-LILPKHSDAD-OH, the Activity in data set [1] was less than 104%; in data set [3], less than 93.9%. Further, the IC50 in [2] amounted to 1.6 µM.
On to `Cn1cncc1-c1ncc(-c2ncc(-c3ncc(-c4ccccc4)n3C)n2C)n1C`, for which the EC50 in data set [4] was 6 µM.
`COc1ccc(-c2cnc(-c3cncn3Cc3ccccc3)n2C)cc1`: the inhibition result in data set [5], in data set [6] and in data set [8] was “inactive” each time. For the same compound, the inhibition in [7] turned out to be 18.2%.
With `CNCCCCCn1cncc1-c1ncc(-c2ncc(-c3ccc(OC)cc3)n2C)n1CCc1ccccc1`, in data set [2], the IC50 is 3.06 µM. The inhibition result in data set [9] was “Dose-dependent effect”.
Take `CC(C)C[C@H](C(=O)N1CCN([C@@H](CC(N)=O)C(=O)N[C@@H](CCCNC(=N)N)C(=O)N[C@H]2CCOC2=O)CC1)N1C(=O)N[C@@H](CC(=O)O)C1=O`: the half-inhibitory concentration (IC50) in [2] was 20 to 40 µM.
As for `CNCCCCCn1cncc1-c1ncc(-c2ncc(-c3ccc(OC)cc3)n2C)n1Cc1ccccc1`, the Activity in [1] was less than 104%; in data set [11] it was less than 77.7%; in data set [12], 101%; in data set [13] it was 63.6%; in data set [14], “Non-Toxic”; in [3], less than 101%. Also, the Activity in data set [15] is less than 102%. For the same compound, the inhibition entry in data set [10] and in data set [9] was “Dose-dependent effect” throughout. Moreover, the IC50 in data set [2] was 1.38 µM.
